In PubChem BioAssay AID623916 (The Scripps Research Institute Molecular Screening Center, 2012):
The source made the active and inactive calls.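 Rule for the calls: active = recipient E. coli survival below 80% of the solvent-only control; inactive = survival at 80% of control or higher.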

These compounds were tested on E. coli V66 viability, colony formation, 1.5 h (assay: E. coli V66 viability reduction, late-stage follow-up, cytotoxicity control for AddAB inhibitor project, colony formation, single concentration, Hfr recombination (AID 623916)). Conditions: at 100 µM.
In short: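 Assay system: E. coli strain V66 recipients; buffer or medium: LB broth during compound pre-growth; also added: Hfr donor strain V1306 (HfrH), donor to recipient 1:10; compound dosing: single nominal 100 µM compound, present during pre-growth and mating; incubation: 1 h compound pre-growth plus 30 min mating, 1.5 h total; measured by: colony formation on non-selective plates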
With `CCn1cc(C(=O)O)c(=O)c2cc(F)c(N3CCN(C(=S)Nc4cccc(C(F)(F)F)c4)CC3)cc21` the outcome was “active”. For `CCn1cc(C(=O)O)c(=O)c2cnc(N3CCN(C(=S)Nc4cccc(C(F)(F)F)c4)CC3)nc21`, the outcome was “inactive”. With `CCn1cc(C(=O)O)c(=O)c2cnc(N3CCN(C(=S)Nc4ccc(F)cc4)CC3)nc21` the outcome was “inactive”. With `CC1CCc2c(sc(NC(=O)c3ccc([N+](=O)[O-])o3)c2N)C1` (centres undefined) the outcome was “inactive”. With `CC1CCc2c(sc(NC(=O)c3ccc([N+](=O)[O-])o3)c2C#N)C1` (centres undefined) the outcome was “inactive”. In the case of `NC(=O)c1ccsc1NC(=O)COC(=O)c1ccc([N+](=O)[O-])o1`, the outcome is reported as “inactive”. For `O=C(OCC(=O)c1cccs1)c1ccc([N+](=O)[O-])o1`, the outcome was “inactive”. In the case of `CCn1cc(C(=O)O)c(=O)c2cnc(N3CCN(C(=S)Nc4ccc5c(c4)OCCO5)CC3)nc21`, the outcome is reported as “inactive”. In the case of `CC(=O)Nc1ccc2nc(NC(=O)c3ccc([N+](=O)[O-])o3)sc2c1`, the outcome is reported as “inactive”. In the case of `CCn1cc(C(=O)O)c(=O)c2cnc(N3CCN(C(=S)NC(C)c4ccccc4)CC3)nc21` (centres undefined), the outcome is reported as “inactive”. For `CC1(C)Cc2c(sc(NC(=O)c3ccco3)c2C#N)CO1`, the outcome was “inactive”. With `Nc1c(NC(=O)c2ccc([N+](=O)[O-])o2)sc2c1CCCC2` the outcome was “inactive”. For `N#Cc1c(NC(=O)c2ccc([N+](=O)[O-])o2)sc2c1CCC2`, the outcome was “inactive”. With `O=C(Nc1ccc(N2CCOCC2)cc1)c1ccc([N+](=O)[O-])o1` the outcome was “inactive”. For `CCn1cc(C(=O)O)c(=O)c2cnc(N3CCN(C(=S)NC4CC5CCC4C5)CC3)nc21` (centres undefined), the outcome was “inactive”. With `CCn1cc(C(=O)O)c(=O)c2cnc(N3CCN(C(=S)Nc4ccccc4F)CC3)nc21` the outcome was “inactive”. For `N#Cc1c(NC(=O)c2ccco2)sc2c1CCC2`, the outcome was “inactive”. In the case of `CCn1cc(C(=O)O)c(=O)c2cnc(N3CCNCC3)nc21`, the outcome is reported as “inactive”. With `N#Cc1c(NC(=O)c2ccccc2)sc2c1CCC2` the outcome was “inactive”. `Cc1ccc(C(=O)Nc2sc3c(c2C#N)CCC3)o1` was tested, and the outcome was “inactive”. `O=C(Nc1cccc(NC(=O)c2ccccc2Cl)c1)c1ccc([N+](=O)[O-])o1` was tested, and the outcome was “inactive”. With `CCn1cc(C(=O)O)c(=O)c2cnc(N3CCN(C(=S)Nc4ccccc4)CC3)nc21` the outcome was “inactive”. In the case of `CCn1cc(C(=O)O)c(=O)c2cnc(N3CCN(C(=S)Nc4ccccc4OC)CC3)nc21`, the outcome is reported as “inactive”. `CCn1cc(C(=O)O)c(=O)c2cnc(N3CCN(C(=S)Nc4ccc5c(c4)OCO5)CC3)nc21` was tested, and the outcome was “inactive”. For `N#Cc1c(NC(=O)c2ccc(-c3ccccc3[N+](=O)[O-])o2)sc2c1CCCC2`, the outcome was “inactive”. With `N#Cc1c(NC(=O)c2ccccc2C(=O)O)sc2c1CCCC2` the outcome was “inactive”. In the case of `Cc1sc(NC(=O)c2ccc(Br)o2)c(C#N)c1C`, the outcome is reported as “inactive”. For `CCn1cc(C(=O)O)c(=O)c2cnc(N3CCN(C(=S)Nc4ccccc4Cl)CC3)nc21`, the outcome was “inactive”. `CCn1cc(C(=O)O)c(=O)c2cnc(N3CCN(C(=S)NCc4ccccc4)CC3)nc21` was tested, and the outcome was “inactive”. For `CCn1cc(C(=O)O)c(=O)c2cnc(N3CCN(C(=S)NC(=O)c4cccc(C)c4)CC3)nc21`, the outcome was “inactive”. With `C=CCn1c(Sc2ncc([N+](=O)[O-])s2)n[nH]c1=O` the outcome was “inactive”. `CCn1cc(C(=O)O)c(=O)c2cnc(N3CCN(C(=S)Nc4ccc(Cl)cc4)CC3)nc21` was tested, and the outcome was “inactive”. In the case of `N#Cc1c(NC(=O)c2cccc(F)c2)sc2c1CCCC2`, the outcome is reported as “inactive”. With `O=C(NCc1cccnc1)c1ccc([N+](=O)[O-])o1` the outcome was “inactive”. `Cc1ccc2nc(/C(C#N)=C\c3ccc([N+](=O)[O-])o3)[nH]c2c1` was tested, and the outcome was “inactive”. For `C=CCNC(=S)N1CCN(c2ncc3c(=O)c(C(=O)O)cn(CC)c3n2)CC1`, the outcome was “inactive”. In the case of `N#Cc1c(NC(=O)c2ccc([N+](=O)[O-])o2)sc2c1CCCC2`, the outcome is reported as “inactive”. `CCn1cc(C(=O)O)c(=O)c2cnc(N3CCN(C(=S)Nc4ccccc4C(F)(F)F)CC3)nc21` was tested, and the outcome was “inactive”. With `CCn1cc(C(=O)O)c(=O)c2cnc(N3CCN(C(=S)NC)CC3)nc21` the outcome was “inactive”. In the case of `Cc1cccnc1NC(=O)c1ccc([N+](=O)[O-])o1`, the outcome is reported as “inactive”. With `CCn1cc(C(=O)O)c(=O)c2cnc(N3CCN(C(=S)NC(=O)c4ccccc4Cl)CC3)nc21` the outcome was “inactive”. In the case of `CCn1cc(C(=O)O)c(=O)c2cnc(N3CCN(C(=S)Nc4ccccc4C)CC3)nc21`, the outcome is reported as “inactive”. In the case of `Cc1ccc(C(=O)Nc2sc3c(c2C#N)CCCCC3)o1`, the outcome is reported as “inactive”. With `N#Cc1c(NC(=O)C2CC=CCC2C(=O)O)sc2c1CCC2` (centres undefined) the outcome was “inactive”. `CCn1cc(C(=O)O)c(=O)c2cnc(N3CCN(C(=S)NC(=O)c4ccco4)CC3)nc21` was tested, and the outcome was “inactive”. With `N#Cc1c(NC(=O)c2cnccn2)sc2c1CCCC2` the outcome was “inactive”. In the case of `CCn1cc(C(=O)O)c(=O)c2cnc(N3CCN(C(=O)Nc4ccccc4)CC3)nc21`, the outcome is reported as “inactive”. In the case of `CCn1cc(C(=O)O)c(=O)c2cnc(N3CCN(C(=S)NC(=O)c4cccnc4)CC3)nc21`, the outcome is reported as “inactive”. For `O=C(Nc1ncccn1)c1ccc([N+](=O)[O-])o1`, the outcome was “inactive”.
